Bioassay records as filed in PubChem BioAssay.
In the library only some 1.8% were active in any assay of this set; here they are far more common.
TDP2 absorb: TDP2 (human) inhibition, absorbance primary screen | O95551 | recombinant TDP2, T5PNP hydrolysis, p-nitrophenol absorbance 415 nm | inhibition, % at 12.8 µM | hit rate 0.34% among 370,000 | AID 720702;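 active means inhibition above the mean of all tested compounds plus 3 SD, set per campaign, cut at about 25% in these data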;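 further: 0% = DMSO with enzyme and 100% = buffer with substrate but no TDP2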
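Assay system: Recombinant human TDP2 | Quantity: 120 nM TDP2 per well | Incubation: 2 h at 37 °C | Signal: Epi absorbance | Evaluation: Percent inhibition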
CASP6 VEID inh: blocks human caspase-6 cleavage activity | hit rate 0.53% among 350,000 | purified caspase-6, Z-VEID-R110 cleavage fluorescence | AID 686996 | inhibition, % at 12.5 µM;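 active means mean inhibition across replicates at least about 35%, with every replicate also reaching that limit, limit read from the data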;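 further: 0% = median of neutral control wells and 100% = no fluorescence left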
Target sequence (P55212 24-179 limits assumed): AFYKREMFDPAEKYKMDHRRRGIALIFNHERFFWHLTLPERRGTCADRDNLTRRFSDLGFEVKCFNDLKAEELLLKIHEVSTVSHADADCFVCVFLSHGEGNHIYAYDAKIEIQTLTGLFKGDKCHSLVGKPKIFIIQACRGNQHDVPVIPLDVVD
Target sequence (P55212 194-293 limits assumed): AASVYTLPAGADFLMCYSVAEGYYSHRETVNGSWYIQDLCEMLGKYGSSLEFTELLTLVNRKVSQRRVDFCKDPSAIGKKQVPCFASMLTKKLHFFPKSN
LEDGF integ inh: blocks HIV-1 LEDGF/p75-dependent DNA integration; AID 743269; inhibition, % at 3.7 µM; TR-FRET IN-LEDGF/p75 DNA integration, Eu/Cy5; hit rate 0.64% among 370,000;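 active means inhibition above the screen-wide mean plus 3 SD, cut at about 13% in these data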;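 further: signal is the Cy5 over europium emission ratio at 671 and 618 nm; 0% = plate median of compound wells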
NSD2 inh: inhibitors of human histone methyltransferase NSD2 | O96028 | NSD2 peptide methylation, AlphaScreen, 120 min | inhibition, % at 12.5 µM | hit rate 0.54% among 310,000; in the data active means inhibition above about 50%
UHRF1 MBD2 ctr: human UHRF1 methylated DNA binding inhibitors. Q96T88. UHRF1 binding to methylated oligo, TR-FRET. inhibition, % at 4.4 µM. hit rate 0.75% among 370,000; in the data active means inhibition above about 21%;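 further: UHRF1 SRA domain binding a hemimethylated CpG hairpin DNA probe; 0% = median of test compound wells and 100% = reference inhibitor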
MBD2 DNA inh: blocks human MBD2 binding to methylated DNA; Q9UBB5; TR-FRET, MBD2 binding to methylated oligonucleotide; inhibition, % at 4.4 µM; hit rate 0.31% among 370,000; AID 686964; in the data active means inhibition above about 13%
IN multimer act: counter-screen for LEDGF/p75 integration inhibitors: HIV-1 integrase multimerization activators. shares compounds with LEDGF integ inh. TR-FRET HIV-1 integrase multimerization, biochemical. activation, % at 7.7 µM. hit rate 17% among 2,000. AID 1053131; in the data active means activation above about 8.9%
TRFRET interf: TR-FRET optical interference, LEDGF/p75 integration counter-screen; 2,000 tested, under 10 active; shares compounds with LEDGF integ inh; inhibition, % at 7.7 µM; TR-FRET optical interference counterscreen, HIV-1 IN multimerization;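 active means inhibition above the mean over all tested compounds plus 3 SD, which no compound reached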;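 further: 0% = integrase with antibodies and DMSO and 100% = antibodies without integrase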
LEDGF integ conf: confirmation of HIV-1 LEDGF/p75-dependent integration inhibitors. inhibition, % at 3.7 µM. hit rate 36% among 2,000. AID 1053136. TR-FRET LEDGF/p75-dependent HIV-1 integration, biochemical. shares compounds with LEDGF integ inh; in the data active means inhibition above about 14%
An asterisk follows results filed as active; x = not tested or not shown.

SMILES	TDP2 absorb	CASP6 VEID inh	LEDGF integ inh	NSD2 inh	UHRF1 MBD2 ctr	MBD2 DNA inh	IN multimer act	TRFRET interf	LEDGF integ conf
CC(=O)N1CC2(C1)[C@@H](c1ccccc1)[C@@H](CO)N2Cc1cccc(Cl)c1	x	0	x	x	x	x	x	x	x
CCCC(=O)Nc1ccc2oc(=O)ccc2c1	-1	-1	35*	-3	1	2	-1	4	0
NNC(=O)c1oc2nc(-c3ccco3)cc(-c3ccco3)c2c1N	3	-1	64*	1	11	8	11*	-55	11
CCCCCCCn1c(NC(=O)CC)nc2ccccc21	5	2	23*	-6	-1	-1	0	-1	31*
CCCCn1c(SCC(=O)c2ccc(O)c(O)c2)nc2ccsc2c1=O	x	x	x	36	x	x	x	x	x
CCC1(c2ccccc2)CN(C)C1=O (stereo not drawn)	-8	x	2	0	5	6	x	x	x
Cc1noc(C)c1S(=O)(=O)N(C)C[C@@H]1OCCCC[C@@H](C)Oc2ccc(NC(=O)c3ccccc3)cc2C(=O)N([C@@H](C)CO)C[C@H]1C	x	1	x	x	x	x	x	x	x
COCC(=O)N1[C@H](CO)[C@H](c2ccccc2)C12CN(C(=O)c1cccc(F)c1)C2	x	-2	x	x	x	x	x	x	x
COCC1CN(CCc2ccc(F)cc2)S(=O)(=O)c2c(F)cccc2O1 (stereo not drawn)	-3	-3	18*	x	-1	2	1	-2	0
Cc1ccc(NC(=O)CSc2nnc(-c3ccco3)c(-c3ccco3)n2)cc1	20	x	25*	-22	8	0	2	-12	28*
Oc1ccc(C=Nc2cccc3ncccc23)c(O)c1	9	x	16*	2	-3	-10	17*	-60	22*
O=C(Nc1ccc(F)cc1)NC1CCN(Cc2nnnn2Cc2ccco2)CC1	-8	x	14*	10	19	9	-1	4	-1
N#CCSc1ccccc1NC(=O)COc1ccc(-c2nnco2)cc1	-1	4	14*	0	0	3	-2	8	-5
C[C@](N)(Cc1ccc(O)c(O)c1)C(=O)O	5	87*	60*	x	40*	12	7	-36	-4
O=C(C[C@H]1C=C[C@@H](NC(=O)C2CCC2)[C@H](CO)O1)NCc1ccncc1	x	0	x	x	x	x	x	x	x
O=C(Nc1ccc(Cl)cc1)N[C@H]1CC[C@@H](CCn2cc(C3(O)CCCC3)nn2)O[C@@H]1CO	x	5	x	x	x	x	x	x	x
Cc1ccc(S(=O)(=O)Nc2cc3c(C(=O)Nc4ccccc4)c(C)oc3c3ccccc23)cc1	9	-4	-1	-1	2	0	x	x	x
Cc1ccc(Cc2c(-c3ccccc3)nc3c(Cl)cc(C(F)(F)F)cn23)cc1	-1	0	20*	x	1	3	1	-5	-1
COc1ccccc1C#Cc1ccc([C@H]2[C@H](CO)N3CCCCN(S(C)(=O)=O)C[C@@H]23)cc1	x	2	x	x	x	x	x	x	x
C/C=C/c1ccc2c(c1)O[C@@H](CN(C)C(=O)c1cccc(F)c1)[C@@H](C)CN([C@H](C)CO)S2(=O)=O	x	3	x	x	x	x	x	x	x
CC(=O)Nc1ccc(NC(=O)C2Cc3c(-c4ccc5c(c4)OCO5)ccnc3O2)cc1 (stereo not drawn)	2	0	1	-1	0	1	x	x	x
c1cc(CNc2ccc(N3CCOCC3)cc2)ccn1	22	x	16*	3	-5	1	6	-23	-9
